Measured values published in ChEMBL document CHEMBL2163271, “Antitumor agents 295. E-ring hydroxylated antofine and cryptopleurine analogues as antiproliferative agents: design, synthesis, and mechanistic studies” (J Med Chem, 2012).
Active and inactive are the calls of the source. The rule behind the calls is not given here.

Columns and labels:
[1] = tested on: A549; test: Cytotoxicity against human A549 cells after 2 hrs by methylene blue staining-based spectrophotometric analysis; type: functional, cell-based; settings: A549, 2 h
[2] = tested on: DU-145; test: Cytotoxicity against human DU145 cells after 2 hrs by methylene blue staining-based spectrophotometric analysis; type: functional, cell-based; settings: DU-145, 2 h
[3] = tested on: KB; test: Cytotoxicity against human KB cells after 2 hrs by methylene blue staining-based spectrophotometric analysis; type: functional, cell-based
[4] = Cytotoxicity against human KBVIN cells overexpressing P-gp after 2 hrs by methylene blue staining-based spectrophotometric analysis; type: functional, cell-based
[5] = tested on: SK-BR-3; test: Cytotoxicity against human SKBR3 cells after 2 hrs by methylene blue staining-based spectrophotometric analysis; type: functional, cell-based; settings: SK-BR-3, 2 h
[6] = tested on: A549; test: Downregulation of FBXW mRNA expression in human A549 cells by microarray analysis relative to control; type: functional
Procedure, shortened: (§1)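 Gene expression profiling of treated versus untreated A549 cells, with pathways analysed in the MetaCore database.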

[7] = tested on: PC-9; test: Cytotoxicity against human PC9 cells assessed as cell viability after 48 hrs by SRB assay; type: functional, cell-based; settings: PC-9, 48 h
Procedure, shortened: (§2)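 Human NSCLC lines (CL1-0, CL1-5, PC9, PC9IR) exposed to increasing compound concentrations for 48 h. Growth read by sulforhodamine B (SRB) staining, with IC50 in nM taken from the dose-response.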

[8] = tested on: A549; test: Downregulation of casein kinase 1 mRNA expression in human A549 cells by microarray analysis relative to control; type: functional; procedure, shortened: as §1
[9] = tested on: A549; test: Downregulation of myosin 5b mRNA expression in human A549 cells by microarray analysis relative to control; type: functional; procedure, shortened: as §1
[10] = tested on: A549; test: Downregulation of PECALM mRNA expression in human A549 cells by microarray analysis relative to control; type: functional; procedure, shortened: as §1
[11] = tested on: A549; test: Downregulation of HSP90 mRNA expression in human A549 cells by microarray analysis relative to control; type: functional; procedure, shortened: as §1
[12] = tested on: A549; test: Downregulation of DYRK2 mRNA expression in human A549 cells by microarray analysis relative to control; type: functional; procedure, shortened: as §1
[13] = tested on: A549; test: Downregulation of PLAU mRNA expression in human A549 cells by microarray analysis relative to control; type: functional; procedure, shortened: as §1
[14] = Cytotoxicity against human PC9IR cells assessed as cell viability after 48 hrs by SRB assay; type: functional, cell-based; procedure, shortened: as §2
[15] = tested on: A549; test: Downregulation of collagen 4 mRNA expression in human A549 cells by microarray analysis relative to control; type: functional; procedure, shortened: as §1
[16] = tested on: A549; test: Downregulation of CDK11 mRNA expression in human A549 cells by microarray analysis relative to control; type: functional; procedure, shortened: as §1
[17] = tested on: A549; test: Downregulation of Eps 15 mRNA expression in human A549 cells by microarray analysis relative to control; type: functional; procedure, shortened: as §1
[18] = tested on: A549; test: Downregulation of PLEKHA8 mRNA expression in human A549 cells by microarray analysis relative to control; type: functional; procedure, shortened: as §1
[19] = tested on: A549; test: Downregulation of HSP90 protein expression in human A549 cells at 3.6 to 100 nM after 48 hrs by Western blot analysis; type: functional, cell-based
Procedure, shortened: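 A549 cells treated with graded compound concentrations for 48 h. Whole-cell extracts were immunoblotted with antibody against HSP90.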

[20] = tested on: A549; test: Downregulation of beta-catenin mRNA expression in human A549 cells by microarray analysis relative to control
[21] = tested on: A549; test: Downregulation of cAMP dependent PKA cat mRNA expression in human A549 cells by microarray analysis relative to control; type: functional; procedure, shortened: as §1
[22] = tested on: A549; test: Downregulation of EEA1 mRNA expression in human A549 cells by microarray analysis relative to control; type: functional; procedure, shortened: as §1
[23] = Cytotoxicity against human CL1-0 cells assessed as cell viability after 48 hrs by SRB assay; type: functional, cell-based; settings: CL1-0, 48 h; procedure, shortened: as §2
[24] = tested on: A549; test: Downregulation of PI3K cat class 1A mRNA expression in human A549 cells by microarray analysis relative to control; type: functional; procedure, shortened: as §1
[25] = tested on: MRC5; test: Cytotoxicity against human MRC5 cells assessed as cell viability after 48 hrs by SRB assay; type: functional, cell-based; settings: MRC5, 48 h
[26] = tested on: A549; test: Upregulation of ubiquitin mRNA expression in human A549 cells by microarray analysis relative to control; type: functional; procedure, shortened: as §1
[27] = tested on: A549; test: Downregulation of rabaptin-5 mRNA expression in human A549 cells by microarray analysis relative to control; type: functional; procedure, shortened: as §1
[28] = tested on: A549; test: Downregulation of SNAP-25 mRNA expression in human A549 cells by microarray analysis relative to control; type: functional; procedure, shortened: as §1
[29] = tested on: A549; test: Downregulation of beta-catenin protein expression in human A549 cells at 3.6 to 100 nM after 48 hrs by Western blot analysis
[30] = Cytotoxicity against human CL1-5 cells assessed as cell viability after 48 hrs by SRB assay; type: functional, cell-based; settings: CL1-5, 48 h; procedure, shortened: as §2
[31] = tested on: A549; test: Downregulation of cyclin D protein expression in human A549 cells at 3.6 to 100 nM after 48 hrs by Western blot analysis; type: functional, cell-based
[32] = tested on: A549; test: Downregulation of syntazin 7 mRNA expression in human A549 cells by microarray analysis relative to control; type: functional; procedure, shortened: as §1
[33] = tested on: A549; test: Cytotoxicity against human A549 cells assessed as effect on cell morphology at 60 nM after 48 hrs by inverted phase-contrast microscopy; type: functional, cell-based
Procedure, shortened: (§3)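 A549 cells exposed to a rising concentration series for 48 h, including 60 nM. Cells were viewed under an inverted phase-contrast microscope and photographed, and cell number and morphology were scored by eye.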

[34] = tested on: A549; test: Downregulation of XIAP mRNA expression in human A549 cells by microarray analysis relative to control; type: functional; procedure, shortened: as §1
[35] = tested on: A549; test: Downregulation of HSP90 expression in human A549 cells at 3.6 nM after 48 hrs by RT-PCR analysis; type: functional, cell-based
Procedure, shortened: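 A549 cells exposed at 3.6 nM for 48 h. Transcript levels were measured by RT-PCR and compared with untreated cells.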

[36] = tested on: A549; test: Downregulation of SKP2 mRNA expression in human A549 cells by microarray analysis relative to control; type: functional; procedure, shortened: as §1
[37] = tested on: A549; test: Cytotoxicity against human A549 cells assessed as decrease in cell number at 60 nM after 48 hrs by inverted phase-contrast microscopy; type: functional, cell-based; procedure, shortened: as §3
[38] = tested on: A549; test: Downregulation of FRS2 mRNA expression in human A549 cells by microarray analysis relative to control; type: functional; procedure, shortened: as §1
[39] = tested on: A549; test: Downregulation of PI3K reg class 1A mRNA expression in human A549 cells by microarray analysis relative to control; type: functional; procedure, shortened: as §1
[40] = tested on: A549; test: Downregulation of VTI1B mRNA expression in human A549 cells by microarray analysis relative to control; type: functional; procedure, shortened: as §1
[41] = tested on: A549; test: Downregulation of fibronectin mRNA expression in human A549 cells by microarray analysis relative to control; type: functional; procedure, shortened: as §1
[42] = tested on: A549; test: Cytotoxicity against human A549 cells assessed as cell viability after 48 hrs by SRB assay; type: functional, cell-based; settings: A549, 48 h
[43] = tested on: A549; test: Downregulation of SAP18 mRNA expression in human A549 cells by microarray analysis relative to control; type: functional; procedure, shortened: as §1
[44] = tested on: A549; test: Downregulation of beta-catenin expression in human A549 cells at 3.6 nM after 48 hrs by RT-PCR analysis

Molecule COc1ccc2c3c(c4cc(OC)c(OC)cc4c2c1)C[C@H]1CC(=O)CCN1C3 has an IC50 [1] of 28 nM, an IC50 [2] of 45 nM and an IC50 [3] of 50 nM. It also gave an IC50 [4] of 43 nM.

For COc1ccc2c3c(c4cc(OC)c(OC)cc4c2c1)C[C@H]1CC[C@@H](O)CN1C3, the IC50 [1] was 82 nM, the IC50 [2] was 66 nM and the IC50 [5] was 348 nM. It also gave an IC50 [3] of 33 nM and an IC50 [4] of 45 nM.

For COc1ccc2c3c(c4cc(OC)c(OC)cc4c2c1)C[C@H]1CC[C@H](O)CN1C3, the IC50 [1] was 2510 nM, the IC50 [2] was 2250 nM and the IC50 [5] was 6440 nM. It also gave an IC50 [3] of 2250 nM and an IC50 [4] of 3070 nM.

With COc1ccc2c3c(c4cc(OC)c(OC)cc4c2c1)C[C@H]1C[C@H](O)CCN1C3 the “fold change (FC)” value [6] was less than 10, the IC50 [7] was 8.2 nM and the “fold change (FC)” value [8] was less than 10. The “fold change (FC)” value [9] was less than 10, the “fold change (FC)” value [10] was less than 10 and the “fold change (FC)” value [11] was less than 10. The “fold change (FC)” value [12] was less than 10, the “fold change (FC)” value [13] was less than 10 and the IC50 [14] was 43.2 nM. The “fold change (FC)” value [15] was less than 10, the IC50 [1] was 22 nM and the “fold change (FC)” value [16] was less than 10. The IC50 [2] was 11 nM, the “fold change (FC)” value [17] was less than 10 and the IC50 [5] was 72 nM. The “fold change (FC)” value [18] was less than 10, the IC50 [3] was 23 nM and the Activity [19] was “Active”. The “fold change (FC)” value [20] was less than 10, the “fold change (FC)” value [21] was less than 10 and the “fold change (FC)” value [22] was less than 10. The IC50 [23] was 58.4 nM, the “fold change (FC)” value [24] was less than 10 and the IC50 [25] was 98 nM. For the same molecule, the IC50 [4] was 25 nM, the “fold change (FC)” value [26] was greater than 10 and the “fold change (FC)” value [27] was less than 10. For the same molecule, the “fold change (FC)” value [28] was less than 10, the Activity [29] was “Active” and the IC50 [30] was 8.7 nM. For the same molecule, the Activity [31] was “Active”, the “fold change (FC)” value [32] was less than 10 and the Activity [33] was “inactive”. The “fold change (FC)” value [34] was less than 10, the Activity [35] was “Active” and the “fold change (FC)” value [36] was less than 10. For the same molecule, the Activity [37] was “Active”, the “fold change (FC)” value [38] was less than 10 and the “fold change (FC)” value [39] was less than 10. The “fold change (FC)” value [40] was less than 10, the “fold change (FC)” value [41] was less than 10 and the IC50 [42] was 9 nM. For the same molecule, the “fold change (FC)” value [43] was less than 10 and the Activity [44] was “Active”.

Molecule COc1ccc2c3c(c4cc(OC)c(OC)cc4c2c1)C[C@H]1COCCN1C3 has an IC50 [25] of 252 nM and an IC50 [42] of 40 nM.

COc1ccc2c3c(c4cc(OC)c(OC)cc4c2c1)C[C@H]1C[C@@H](O)CN1C3 gave an IC50 [1] of 610 nM, an IC50 [2] of 700 nM and an IC50 [3] of 780 nM. For the same molecule, the IC50 [4] was 640 nM.

COc1ccc2c3c(c4cc(OC)c(OC)cc4c2c1)C[C@H]1C[C@@H](OC)CCN1C3 gave an IC50 [1] of 7110 nM, an IC50 [2] of 3570 nM and an IC50 [3] of 5240 nM. It also gave an IC50 [4] of 3690 nM.

For COc1ccc2c3c(c4cc(OC)c(OC)cc4c2c1)C[C@H]1C[C@@H](O)[C@H](O)CN1C3, the IC50 [1] was 14500 nM, the IC50 [2] was 1710 nM and the IC50 [3] was 17500 nM. For the same molecule, the IC50 [4] was 12600 nM.

Work on COc1ccc2c3c(c4cc(OC)c(OC)cc4c2c1)C[C@H]1C[C@H](O)CN1C3 yielded an IC50 [1] of 2270 nM, an IC50 [2] of 1800 nM and an IC50 [3] of 1810 nM. For the same molecule, the IC50 [4] was 2210 nM.

For COc1ccc2c3c(c4cc(OC)c(OC)cc4c2c1)C[C@H]1C[C@H](OC)CCN1C3, the IC50 [1] was 25 nM, the IC50 [2] was 56 nM and the IC50 [3] was 100 nM. It also gave an IC50 [4] of 66 nM.

With COc1ccc2c3c(c4cc(OC)c(OC)cc4c2c1)C[C@H]1CCCN1C3 [(-)-ANTOFINE] the IC50 [4] was 25 nM.
